# According to ChEMBL document CHEMBL3352152, “Indolylmethylene benzo[h]thiazolo[2,3-b]quinazolinones: synthesis, characterization and evaluation of anticancer and antimicrobial activities” (Bioorg Med Chem Lett, 2014):
# pIC50: −log10 of the molar value.
# How the values were obtained:
# Candida albicans = assay: Antifungal activity against Candida albicans MTCC 183 at 150 ug/ml after 48 hrs by agar well diffusion method; type: functional; details: MTCC 183, 48 h, read-out: IZ
# Procedure, shortened: (§1)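 Antifungal screen by agar well diffusion against C. albicans, C. glabrata, A. niger and A. parasiticus. Clotrimazole was the standard drug. Activity was recorded as zone of inhibition (ZOI, mm).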
# Nakaseomyces glabratus = assay: Antifungal activity against Candida glabrata MTCC3019 at 150 ug/ml after 48 hrs by agar well diffusion method; type: functional; details: MTCC3019, 48 h, read-out: IZ; procedure, shortened: as §1
# Aspergillus niger = assay: Antifungal activity against Aspergillus niger MTCC 282 at 150 ug/ml after 48 hrs by agar well diffusion method; type: functional; details: MTCC 282, 48 h, read-out: IZ; procedure, shortened: as §1
# Aspergillus parasiticus = assay: Antifungal activity against Aspergillus parasiticus MTCC 8850 at 150 ug/ml after 48 hrs by agar well diffusion method; type: functional; details: MTCC 8850, 48 h, read-out: IZ; procedure, shortened: as §1
# MCF7 = assay: Anticancer activity against human MCF7 cells assessed as cell viability after 48 hrs by MTT microcultured tetrazolium assay; type: functional, cell-based; details: MCF7, 48 h
# Procedure, shortened: (§2)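 MTT-microcultured tetrazolium viability read-out in MCF-7 and HepG2 cells exposed to test samples. Surviving fraction was plotted against drug concentration to give survival curves, and IC50 was taken from these curves.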
# HepG2 = assay: Anticancer activity against human HepG2 cells assessed as cell viability after 48 hrs by MTT microcultured tetrazolium assay; type: functional, cell-based; details: HepG2, 48 h; procedure, shortened: as §2
# Staphylococcus aureus = assay: Antibacterial activity against Staphylococcus aureus MTCC 96 at 150 ug/ml after 24 hrs by agar well diffusion assay; type: functional; details: MTCC 96, 24 h, read-out: IZ
# Procedure, shortened: (§3)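 Agar well diffusion screen against the two Gram-positive strains (S. aureus, S. pyogenes) and the two Gram-negative strains (P. aeruginosa, K. pneumoniae). Streptomycin was the reference drug. Activity was read as zone of inhibition (mm).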
# Streptococcus pyogenes = assay: Antibacterial activity against Streptococcus pyogenes MTCC 1926 at 150 ug/ml after 24 hrs by agar well diffusion assay; type: functional; details: MTCC 1926, 24 h, read-out: IZ; procedure, shortened: as §3
# Klebsiella pneumoniae = assay: Antibacterial activity against Klebsiella pneumoniae MTCC 109 at 150 ug/ml after 24 hrs by agar well diffusion assay; type: functional; details: MTCC 109, 24 h, read-out: IZ; procedure, shortened: as §3
# Pseudomonas aeruginosa = assay: Antibacterial activity against Pseudomonas aeruginosa MTCC 4673 at 150 ug/ml after 24 hrs by agar well diffusion assay; type: functional; details: MTCC 4673, 24 h, read-out: IZ; procedure, shortened: as §3
Structure (SMILES),pIC50 (MCF7),pIC50 (HepG2),zone of inhibition at 150 µg/mL (Candida albicans),zone of inhibition at 150 µg/mL (Nakaseomyces glabratus),zone of inhibition at 150 µg/mL (Aspergillus niger),zone of inhibition at 150 µg/mL (Aspergillus parasiticus),zone of inhibition at 150 µg/mL (Staphylococcus aureus),zone of inhibition at 150 µg/mL (Streptococcus pyogenes),zone of inhibition at 150 µg/mL (Klebsiella pneumoniae),zone of inhibition at 150 µg/mL (Pseudomonas aeruginosa)
COc1ccc(C2C3=C(N=c4s/c(=C\c5c[nH]c6ccc(Br)cc56)c(=O)n42)c2ccc(OC)cc2CC3)cc1 (stereo not given),5.11,5.07,8 mm,12 mm,8 mm,10 mm,8 mm,8 mm,8 mm,8 mm
O=c1/c(=C/c2c[nH]c3ccccc23)sc2n1C(c1ccc(Cl)cc1)C1=C(N=2)c2ccccc2CC1 (stereo not given),4.37,4.79,8 mm,12 mm,12 mm,12 mm,12 mm,8 mm,8 mm,18 mm
O=c1/c(=C/c2c[nH]c3ccc(Br)cc23)sc2n1C(c1ccc(Cl)cc1)C1=C(N=2)c2ccccc2CC1 (stereo not given),4.72,4.86,8 mm,10 mm,8 mm,8 mm,13 mm,8 mm,8 mm,15 mm
COc1ccc(C2C3=C(N=c4s/c(=C\c5c[nH]c6ccccc56)c(=O)n42)c2ccc(OC)cc2CC3)cc1 (stereo not given),4.26,4.21,18 mm,20 mm,18 mm,18 mm,17 mm,18 mm,15 mm,8 mm

# The next lines start with results.
pIC50 (MCF7),pIC50 (HepG2),Structure (SMILES),zone of inhibition at 150 µg/mL (Candida albicans),zone of inhibition at 150 µg/mL (Nakaseomyces glabratus),zone of inhibition at 150 µg/mL (Aspergillus niger),zone of inhibition at 150 µg/mL (Aspergillus parasiticus),zone of inhibition at 150 µg/mL (Staphylococcus aureus),zone of inhibition at 150 µg/mL (Streptococcus pyogenes),zone of inhibition at 150 µg/mL (Klebsiella pneumoniae),zone of inhibition at 150 µg/mL (Pseudomonas aeruginosa)
4.63,4.46,COc1ccc2c(c1)CCC1=C2N=c2s/c(=C\c3c[nH]c4ccccc34)c(=O)n2C1c1ccc(Cl)cc1 (stereo not given),8 mm,14 mm,8 mm,10 mm,8 mm,8 mm,8 mm,8 mm
4.21,4.41,COc1ccc2c(c1)CCC1=C2N=c2s/c(=C\c3c(C)[nH]c4ccccc34)c(=O)n2C1c1ccc(Cl)cc1 (stereo not given),8 mm,8 mm,8 mm,12 mm,8 mm,8 mm,8 mm,8 mm
5.59,4.94,COc1ccc2c(c1)CCC1=C2N=c2s/c(=C\c3c[nH]c4ccc(Br)cc34)c(=O)n2C1c1ccc(Cl)cc1 (stereo not given),8 mm,10 mm,10 mm,10 mm,8 mm,8 mm,8 mm,8 mm
3.78,4.16,Cc1[nH]c2ccccc2c1/C=c1\sc2n(c1=O)C(c1ccc(Cl)cc1)C1=C(N=2)c2ccccc2CC1 (stereo not given),16 mm,19 mm,14 mm,14 mm,13 mm,8 mm,8 mm,17 mm
4.68,4.56,COc1ccc2[nH]cc(/C=c3\sc4n(c3=O)C(c3ccc(Cl)cc3)C3=C(N=4)c4ccccc4CC3)c2c1 (stereo not given),15 mm,16 mm,18 mm,18 mm,14 mm,8 mm,8 mm,14 mm
< 3.70,4.02,COc1ccc2c(c1)CCC1=C2N=c2s/c(=C\c3c(C)[nH]c4ccccc34)c(=O)n2C1c1cccc([N+](=O)[O-])c1 (stereo not given),17 mm,14 mm,20 mm,18 mm,16 mm,15 mm,14 mm,13 mm
